Screening results (PubChem BioAssay)
Yeast growth inh: growth inhibitors of yeast BB579 in restrictive medium, primary screen, yeast lifespan-shortening project, S. cerevisiae. OD615, 48 h. inhibition, % at 10 µM. hit rate 0.51% among 140,000;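 active means inhibition above a set limit, 3 SD over the mean compound inhibition, cut at about 44% in these data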
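Detection: OD615 turbidity measurement; Material: Saccharomyces cerevisiae DeaD strain BB579, replicative lifespan model yeast; Timing: 48 h exposure, 30 °C; Doses: single 10 µM dose; Medium: CSMM-D restrictive synthetic medium containing dextrose (glucose); Controls: amphotericin B at 10 µg/mL as positive control.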
Yeast life ext: compounds extending yeast replicative lifespan, primary screen, S. cerevisiae, OD615. S. cerevisiae growth with nicotinamide; deaD strain in restrictive glucose medium. inhibition of the nicotinamide effect, % at 10 µM. hit rate 0.68% among 130,000. AID 775, 2007;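 active means inhibition above a set limit, placed 3 SD over the median of all compounds, cut at about 26% in these data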
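System: Modified budding yeast, DeaD strain | Buffer or medium: Restrictive glucose medium | Also added: 1.5 mM nicotinamide | Doses: 10 µM single point, 0.25% DMSO | Schedule: 48 h compound exposure at 30 °C, humidified | Detection: Absorbance at 615 nm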
SDO1 yeast rescue: growth rescue of sdo1-depleted yeast, primary screen, S. cerevisiae, bone marrow failure model. S. cerevisiae sdo1-depleted JHY4D growth rescue, OD600 30 h; stronger effect = higher value; pdr5 snq2 efflux-pump mutant strain. z-score at 10 µM. hit rate 0.21% among 140,000. AID 817, 2007;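 active means z-score above 3 at both the 24 hr and the 30 hr optical density reads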
RAM network inh: inhibitors of the yeast RAM network, primary screen, dse1pr::URA3 reporter, 5-FOA selection; S. cerevisiae dse1pr::URA3 reporter, 5-FOA growth OD615, 2 d; analog-sensitive cbk1-as2 kinase mutant strain; inhibition, % at 50 µM; hit rate 1.8% among 190,000;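 active means inhibition above a set limit, 3 SD over mean compound inhibition, cut at about 8.4% in these data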;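 further: inhibition rescues growth on 5-FOA so higher OD means more RAM inhibition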
Measles CPE: compounds protecting cells from measles virus cytopathic effect, primary screen, measles RdRp inhibitor project, single point, MLSMR library, absorbance; AID 841, 2007; Measles virus-infected cells, CPE protection; hit rate 1.5% among 140,000; protection (pct of control), % at 4 µM; in the data active means protection mostly above about 24%, no sharp cut-off; inactive means mostly below about 26%
RAM 5-FOA: 5-FOA growth of efflux-deficient control yeast, dose response, counter-screen for RAM network inhibitor project, S. cerevisiae, OD615 | shares compounds with RAM network inh | S. cerevisiae efflux-deficient reporter strain, 5-FOA growth OD615, 2 days | max inhibition, % | 1,200 tested, under 10 active | AID 1305, 2008; call rule not given here
Of the large screens only hits and unclear results are named; the others gave an inactive call (follow-up assays come after a bar, where shown). Only some compounds are listed: those with a hit (about 3.8% of all), similar ones and a draw of the others.

Cc1[nH]nc(SCC(=O)Nc2ccc(C#N)cc2)c1[N+](=O)[O-]	none
Nc1nnc(SCC(=O)NN2C(=O)NC3(CCCCC3)C2=O)s1	none
COC(=O)Cc1c(C(=O)OC)nnn1-c1cccc(C(F)(F)F)c1	none (no result: Yeast growth inh, Yeast life ext, SDO1 yeast rescue, Measles CPE)
C=CCN(CC=C)S(=O)(=O)c1ccc(NC(=O)COc2ccccc2OC)cc1	RAM network inh 15 (no result: Yeast life ext) | RAM 5-FOA inactive
O=c1c2ccccc2c(C=NCCc2ccccc2)c(O)n1Cc1ccccc1	RAM network inh 13 | RAM 5-FOA inactive
Cc1ccc(N=Cc2c(O)n(-c3nccs3)c(=O)c3ccccc23)cc1	none
CC(=O)C(N=Nc1ccccc1)(Sc1nnc(-c2ccccc2)n1-c1ccccc1)C(C)=O	RAM network inh 12 | RAM 5-FOA inactive
COc1ccc(CN2C(=O)c3cccnc3C2Nc2ccc(C)cc2)cc1 (stereo not given)	none
COc1ccc(N(C)S(=O)(=O)c2cccc(C(=O)NCC3CCCCC3)c2)cc1	RAM network inh 13 (no result: Yeast growth inh, Yeast life ext, SDO1 yeast rescue, Measles CPE) | RAM 5-FOA inactive
O=C(CSc1nnc(SCc2ccc(Cl)cc2)s1)c1ccc2c(c1)OCO2	RAM network inh 16 | RAM 5-FOA inactive
COc1ccc(/C=N/OCC(=O)NC(c2ccccc2)c2ccccc2)cc1OC	none
O=C(COc1ccccc1Cl)Nc1cc(Cl)ccc1Oc1ccccc1	RAM network inh 14 | RAM 5-FOA inactive
Cn1nnnc1SCc1nnc(-c2ccccc2Br)o1	none
Nc1nc(SCC(=O)NCc2ccc(F)cc2)[nH]c(=O)c1NC(=O)c1ccc(Cl)cc1	RAM network inh 12 | RAM 5-FOA inactive
COc1ccc(N2CCN(C(=O)C(Cc3ccccc3)n3cccc3)CC2)cc1 (stereo not given)	none
CC1(C)Cc2nc3oc4c(=O)n(CC(=O)Nc5ccccc5)cnc4c3cc2CO1	none (no result: Measles CPE)
COc1cccc(/C=C(/C(=O)OCC(=O)NC2CCCC(C)C2C)c2ccccc2)c1 (stereo not given)	RAM network inh 20 | RAM 5-FOA inactive
CCOC(=O)/C(C#N)=C/c1cn(CCOc2ccc(OC)cc2)c2ccccc12	RAM network inh 13 | RAM 5-FOA inactive
Cc1ccc(C)c(NC(=O)C2CCCN2C(=O)NC2CCCCC2)c1 (stereo not given)	none (no result: Yeast growth inh, Yeast life ext, SDO1 yeast rescue, Measles CPE)
O=S(=O)(c1ccccc1F)N(Cc1ccco1)Cc1nnc(-c2ccccc2Br)o1	RAM network inh 17 | RAM 5-FOA inactive
Cn1ncc2c(Nc3ccccc3Br)ncnc21	none (no result: Measles CPE)
COc1ccc(N2C(=O)C3CCCN3C2c2ccccc2Cl)cc1 (stereo not given)	none
c1nc(NCCN2CCOCC2)c2c3c(sc2n1)CCCCC3	none
O=C(CSc1nnc(-c2ccccc2Br)o1)N1CCc2ccccc2C1	RAM network inh 17 | RAM 5-FOA inactive
CCOC(=O)CSc1nnc(-c2cc(OC)c(OC)c(OC)c2)o1	none (no result: Yeast growth inh, Yeast life ext, SDO1 yeast rescue, Measles CPE)
c1ccc2c3c([nH]c2c1)-c1[nH]ncc1CC3	none
Cc1ccccc1OCCC(=O)Nc1cccc(S(=O)(=O)Nc2ccccc2Cl)c1	RAM network inh 17 | RAM 5-FOA inactive
COc1ccc(CCn2c(C)nc3c(c(=O)c4ccccc4n3C)c2=O)cc1	none
COc1ccc(/C=C2\SC(=S)N(CC(=O)OCC(=O)Nc3ccc([N+](=O)[O-])cc3OC)C2=O)cc1	RAM network inh 18 (no result: Yeast growth inh, Yeast life ext, SDO1 yeast rescue, Measles CPE) | RAM 5-FOA inactive
O=C(CCC(=O)c1ccc(Oc2ccccc2)cc1)Nc1cccc(Cl)c1Cl	RAM network inh 14 | RAM 5-FOA inactive
C=CCn1c(C)cc(C(=O)CSc2nnc(NCc3ccccc3)s2)c1C	Yeast growth inh 64, RAM network inh 14 | RAM 5-FOA inactive
COc1cc(/C=N/OCC(=O)NC23CC4CC(CC(C4)C2)C3)ccc1OCc1ccccc1	RAM network inh 12, Measles CPE 49 | RAM 5-FOA inactive
COc1ccc(/C=C2\SC(=S)N(CC(=O)OCC(=O)Nc3ccc(C)cc3Cl)C2=O)cc1	RAM network inh 13 (no result: Yeast growth inh, Yeast life ext, SDO1 yeast rescue, Measles CPE) | RAM 5-FOA inactive
